Source: ChEMBL document CHEMBL1932928, “II. Novel HCV NS5B polymerase inhibitors: discovery of indole C2 acyl sulfonamides” (Bioorg Med Chem Lett, 2012)

Tests used:
[1] = system: Hepatitis C virus; experiment: Antiviral activity against HCV 1b con1 assessed as inhibition of viral RNA replication after 3 days by RT-PCR analysis; type: functional, organism-based, Hepacivirus hominis; conditions: Con1, 72 h
Outline: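 Genotype 1b-Con1 replicon cells were seeded at 5000/well one day before dosing. Inhibitor was added at 0.5% final DMSO in medium with 5% FBS, and cells were harvested after 3 days. Replicon RNA was quantified by Taqman real-time RT-PCR normalized to GAPDH RNA. EC50 came from 10 serial twofold dilutions in duplicate.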

[2] = Inhibition of HCV NS5B Cdelta21 RNA polymerase activity assessed as incorporation of [33P]-CTP into heteropolymer RNA template after 150 mins; set-up: species or system Hepacivirus hominis
Outline: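 Radiolabeled nucleotide incorporation using 30 nM NS5B (Δ21) with 100 nM heteropolymer RNA template and 0.25 mM trinucleotide initiator. Buffer: 20 mM HEPES pH 7.3, 7.5 mM DTT, 20 units/mL RNasin, 10 mM MgCl₂, 60 mM NaCl, BSA, GTP/ATP/UTP, [³³P]-CTP with 20 nM CTP. Run 150 min at room temperature, EDTA-stopped, filter-washed, incorporated label counted. IC50 from 10 twofold dilutions in duplicate.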

With `Nc1cc(Cn2c(C(=O)NS(=O)(=O)c3ccc(O)cc3)c(-c3ccc[nH]c3=O)c3cc(Cl)ccc32)ccn1` as the compound, how does the EC50 [1] read?
The EC50 was 100 nM.

And the IC50 [2]?
The IC50 was 24 nM.

For `N#Cc1c(-c2ccc[nH]c2=O)c2cc(Cl)ccc2n1Cc1ccnc(N)c1`, which EC50 [1] is on record?
Its EC50 is 8300 nM.

What about the IC50 [2] of the same compound?
The IC50 was > 20000 nM.

Which IC50 [2] does the source give for `CCOC(=O)c1c(-c2ccc[nH]c2=O)c2cc(Cl)ccc2n1Cc1ccnc(N)c1` here?
The IC50 was > 20000 nM.

Which EC50 [1] does the source give for `CS(=O)(=O)NC(=O)c1c(-c2ccc[nH]c2=O)c2cc(Cl)ccc2n1Cc1ccnc(N)c1` here?
Its EC50 is 300 nM.

What about the IC50 [2] of the same compound?
Its IC50 is 18 nM.

For `Nc1cc(Cn2c(CC(=O)O)c(-c3ccc[nH]c3=O)c3cc(Cl)ccc32)ccn1`, which IC50 [2] is on record?
The IC50 was 7000 nM.

Which IC50 [2] does the source give for `CS(=O)(=O)NC(=O)Cc1c(-c2ccc[nH]c2=O)c2cc(Cl)ccc2n1Cc1ccnc(N)c1` here?
Its IC50 is 2200 nM.

For `CS(=O)(=O)NCc1c(-c2ccc[nH]c2=O)c2cc(Cl)ccc2n1Cc1ccnc(N)c1`, which IC50 [2] is on record?
The IC50 was > 20000 nM.

Which EC50 [1] does the source give for `Nc1cc(Cn2c(C(=O)NS(N)(=O)=O)c(-c3ccc[nH]c3=O)c3cc(Cl)ccc32)ccn1` here?
The EC50 was 2200 nM.

What about the IC50 [2] of the same compound?
The IC50 was 29 nM.

Which results are given for `Nc1cc(Cn2c(C3=NS(=O)(=O)c4ccccc4N3)c(-c3ccc[nH]c3=O)c3cc(Cl)ccc32)ccn1`?
EC50 [1]: 600 nM; IC50 [2]: 12 nM

With `CS(=O)(=O)NC(=O)c1c(-c2ccc[nH]c2=O)c2cc(Cl)ccc2n1Cc1ccccc1F` as the compound, how does the EC50 [1] read?
Its EC50 is 230 nM.

What about the IC50 [2] of the same compound?
Its IC50 is 33 nM.

What does the source list for `CS(=O)(=O)NC(=O)c1c(-c2ccc[nH]c2=O)c2cc(Cl)ccc2n1Cc1ccc(F)cc1F`?
EC50 [1]: 2200 nM; IC50 [2]: 41 nM

For `CCNS(=O)(=O)c1c(-c2ccc[nH]c2=O)c2cc(Cl)ccc2n1Cc1ccc(F)cc1F`, which IC50 [2] is on record?
Its IC50 is 3000 nM.

Which IC50 [2] does the source give for `NS(=O)(=O)c1c(-c2ccc[nH]c2=O)c2cc(Cl)ccc2n1Cc1ccc(F)cc1F` here?
The IC50 was 2700 nM.

With `O=c1[nH]cccc1-c1c(-c2nc3ccccc3[nH]2)n(Cc2ccc(F)cc2F)c2ccc(Cl)cc12` as the compound, how does the EC50 [1] read?
The EC50 was 8000 nM.

What about the IC50 [2] of the same compound?
Its IC50 is 570 nM.

With `CS(=O)(=O)NC(=O)c1c(-c2c[nH]c(=O)[nH]c2=O)c2cc(Cl)ccc2n1Cc1ccnc(N)c1` as the compound, how does the EC50 [1] read?
The EC50 was 3000 nM.

And the IC50 [2]?
Its IC50 is 27 nM.

For `CS(=O)(=O)NC(=O)c1c(-c2ccc[nH]c2=O)c2cc(C(F)(F)F)ccc2n1Cc1ccccc1F`, which EC50 [1] is on record?
The EC50 was 120 nM.

And the IC50 [2]?
The IC50 was 6 nM.

For `CS(=O)(=O)NC(=O)c1c(-n2c(=O)[nH]c3cscc3c2=O)c2cc(C(F)(F)F)ccc2n1Cc1ccccc1F`, which EC50 [1] is on record?
The EC50 was 700 nM.

What about the IC50 [2] of the same compound?
The IC50 was 15 nM.

For `CCS(=O)(=O)NC(=O)c1c(-c2ccc[nH]c2=O)c2cc(Cl)ccc2n1Cc1ccnc(N)c1`, which EC50 [1] is on record?
The EC50 was 600 nM.

What about the IC50 [2] of the same compound?
The IC50 was 18 nM.

Which results are given for `CC(C)(C)S(=O)(=O)NC(=O)c1c(-c2ccc[nH]c2=O)c2cc(Cl)ccc2n1Cc1ccnc(N)c1`?
EC50 [1]: 1000 nM; IC50 [2]: 31 nM

Which EC50 [1] does the source give for `Nc1cc(Cn2c(C(=O)NS(=O)(=O)c3ccccc3)c(-c3ccc[nH]c3=O)c3cc(Cl)ccc32)ccn1` here?
The EC50 was 400 nM.

And the IC50 [2]?
Its IC50 is 16 nM.

What does the source list for `Nc1cc(Cn2c(C(=O)NS(=O)(=O)Cc3ccccc3)c(-c3ccc[nH]c3=O)c3cc(Cl)ccc32)ccn1`?
EC50 [1]: 1200 nM; IC50 [2]: 24 nM

With `O=C(NS(=O)(=O)C1CC1)c1c(-c2ccc[nH]c2=O)c2cc(Cl)ccc2n1Cc1ccccc1F` as the compound, how does the EC50 [1] read?
The EC50 was 270 nM.

What about the IC50 [2] of the same compound?
Its IC50 is 5 nM.

For `CC(C)S(=O)(=O)NC(=O)c1c(-c2ccc[nH]c2=O)c2cc(Cl)ccc2n1Cc1ccccc1F`, which EC50 [1] is on record?
The EC50 was 400 nM.

What about the IC50 [2] of the same compound?
The IC50 was 13 nM.

For `O=C(NS(=O)(=O)C1CCCC1)c1c(-c2ccc[nH]c2=O)c2cc(Cl)ccc2n1Cc1ccccc1F`, which EC50 [1] is on record?
The EC50 was 1400 nM.

What about the IC50 [2] of the same compound?
The IC50 was 28 nM.

For `O=C(NS(=O)(=O)CCCCl)c1c(-c2ccc[nH]c2=O)c2cc(Cl)ccc2n1Cc1ccccc1F`, which EC50 [1] is on record?
Its EC50 is 2800 nM.

And the IC50 [2]?
The IC50 was 8 nM.

For `CS(=O)(=O)NCCS(=O)(=O)NC(=O)c1c(-c2ccc[nH]c2=O)c2cc(Cl)ccc2n1Cc1ccccc1F`, which EC50 [1] is on record?
Its EC50 is 470 nM.

And the IC50 [2]?
Its IC50 is 5 nM.

What does the source list for `COc1ccc(S(=O)(=O)NC(=O)c2c(-c3ccc[nH]c3=O)c3cc(Cl)ccc3n2Cc2ccnc(N)c2)cc1`?
EC50 [1]: 500 nM; IC50 [2]: 22 nM

Which EC50 [1] does the source give for `Cc1ccc(S(=O)(=O)NC(=O)c2c(-c3ccc[nH]c3=O)c3cc(Cl)ccc3n2Cc2ccnc(N)c2)cc1` here?
Its EC50 is 600 nM.

What about the IC50 [2] of the same compound?
Its IC50 is 19 nM.

Which results are given for `Nc1cc(Cn2c(C(=O)NS(=O)(=O)c3ccccc3F)c(-c3ccc[nH]c3=O)c3cc(Cl)ccc32)ccn1`?
EC50 [1]: 800 nM; IC50 [2]: 31 nM

Which EC50 [1] does the source give for `Nc1cc(Cn2c(C(=O)NS(=O)(=O)c3cccc(Cl)c3)c(-c3ccc[nH]c3=O)c3cc(Cl)ccc32)ccn1` here?
The EC50 was 1500 nM.

And the IC50 [2]?
The IC50 was 43 nM.

With `Nc1cc(Cn2c(C(=O)NS(=O)(=O)c3cc(F)ccc3F)c(-c3ccc[nH]c3=O)c3cc(Cl)ccc32)ccn1` as the compound, how does the EC50 [1] read?
Its EC50 is 700 nM.

What about the IC50 [2] of the same compound?
The IC50 was 28 nM.

Which results are given for `Nc1cc(Cn2c(C(=O)NS(=O)(=O)c3cc(F)cc(F)c3)c(-c3ccc[nH]c3=O)c3cc(Cl)ccc32)ccn1`?
EC50 [1]: 700 nM; IC50 [2]: 26 nM

Which results are given for `Nc1cc(Cn2c(C(=O)NS(=O)(=O)c3ccc(F)cc3F)c(-c3ccc[nH]c3=O)c3cc(Cl)ccc32)ccn1`?
EC50 [1]: 1600 nM; IC50 [2]: 49 nM

What does the source list for `Cc1cc(F)ccc1S(=O)(=O)NC(=O)c1c(-c2ccc[nH]c2=O)c2cc(Cl)ccc2n1Cc1ccnc(N)c1`?
EC50 [1]: 1900 nM; IC50 [2]: 34 nM

What does the source list for `Nc1cc(Cn2c(C(=O)NS(=O)(=O)c3ccccc3N)c(-c3ccc[nH]c3=O)c3cc(Cl)ccc32)ccn1`?
EC50 [1]: 1700 nM; IC50 [2]: 28 nM

With `Nc1cccc(S(=O)(=O)NC(=O)c2c(-c3ccc[nH]c3=O)c3cc(Cl)ccc3n2Cc2ccnc(N)c2)c1` as the compound, how does the EC50 [1] read?
Its EC50 is 1000 nM.

What about the IC50 [2] of the same compound?
Its IC50 is 36 nM.

What does the source list for `Nc1ccc(S(=O)(=O)NC(=O)c2c(-c3ccc[nH]c3=O)c3cc(Cl)ccc3n2Cc2ccnc(N)c2)cc1`?
EC50 [1]: 400 nM; IC50 [2]: 35 nM

Which results are given for `N#Cc1ccc(S(=O)(=O)NC(=O)c2c(-c3ccc[nH]c3=O)c3cc(Cl)ccc3n2Cc2ccnc(N)c2)cc1`?
EC50 [1]: 1700 nM; IC50 [2]: 36 nM

Which EC50 [1] does the source give for `COC(=O)c1ccc(S(=O)(=O)NC(=O)c2c(-c3ccc[nH]c3=O)c3cc(Cl)ccc3n2Cc2ccnc(N)c2)cc1` here?
The EC50 was 1100 nM.

And the IC50 [2]?
The IC50 was 32 nM.

For `COC(=O)c1cccc(S(=O)(=O)NC(=O)c2c(-c3ccc[nH]c3=O)c3cc(Cl)ccc3n2Cc2ccnc(N)c2)c1`, which EC50 [1] is on record?
Its EC50 is 300 nM.

What about the IC50 [2] of the same compound?
The IC50 was 27 nM.

For `Nc1cc(Cn2c(C(=O)NS(=O)(=O)c3cccc(S(N)(=O)=O)c3)c(-c3ccc[nH]c3=O)c3cc(Cl)ccc32)ccn1`, which EC50 [1] is on record?
Its EC50 is 1900 nM.

What about the IC50 [2] of the same compound?
Its IC50 is 34 nM.

Which EC50 [1] does the source give for `CS(=O)(=O)Nc1cccc(S(=O)(=O)NC(=O)c2c(-c3ccc[nH]c3=O)c3cc(Cl)ccc3n2Cc2ccnc(N)c2)c1` here?
Its EC50 is 11 nM.

With `CS(=O)(=O)Nc1ccc(S(=O)(=O)NC(=O)c2c(-c3ccc[nH]c3=O)c3cc(Cl)ccc3n2Cc2ccnc(N)c2)cc1` as the compound, how does the EC50 [1] read?
The EC50 was 500 nM.

And the IC50 [2]?
The IC50 was 20 nM.

With `CS(=O)(=O)Nc1cccc(S(=O)(=O)NC(=O)c2c(-c3ccc[nH]c3=O)c3cc(Cl)ccc3n2Cc2ccccc2F)c1` as the compound, how does the EC50 [1] read?
The EC50 was 20 nM.

What about the IC50 [2] of the same compound?
The IC50 was 18 nM.
